Compound activity from PubChem.
XBP1 UPR activ = activators of adaptive arm of unfolded protein response (XBP1) | hit rate 0.33% among 330,000 | activation, % at 20 µM | CHO-XBP1 luciferase reporter, IRE1-XBP1 UPR activation, luminescence; percent of tunicamycin response, DMSO as zero;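 active = versus positive control, 20 µM dose yields 30% or more activation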;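 note: 100% = tunicamycin at 10 µg/mL and 0% = DMSO only wells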
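Material: CHO cell line with stable XBP1 luciferase reporter; schedule: 16-18 h cell attachment at 37 °C, then 6 h compound exposure; signal: glow luminescence from Steady-Glo reagent; medium: serum-containing F12 medium, 10% FBS; benchmarks: tunicamycin 10 µg/mL and vehicle-only wells; read-out: percent activation relative to tunicamycin reference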
Mdm2 MdmX PPI = disrupts the human Mdm2-MdmX interaction. inhibition, % at 8 µM. SaOS-2 split-luciferase Mdm2/MdmX complementation, luminescence. O15151+Q00987. hit rate 3% among 330,000;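 active = inhibition of at least 50% at 8 µM in the primary screen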
Beta cell apopt = blocks beta cell apoptosis | INS-1E cytokine-induced death, ATP luminescence, 48 h; percent of positive-control rescue, neutral wells zero | protection from apoptosis, % (concentration not given with the values) | hit rate 0.8% among 300,000 | AID 435005;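 active = Every replicate reaches about 75%, or at least half do and their mean reaches it too, limit read from the data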;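 note: 0% = cytokine-treated negative control wells and 100% = positive control rescue; higher means more ATP so stronger rescue from cytokine killing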
SKKanGAS inh = blocks kanamycin growth of S. pyogenes SKKanGAS strain | hit rate 1.3% among 300,000 | inhibition, % at 7.5 µM | BacTiter-Glo, 6 h;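 active = mean replicate score, as percent of positive control median, at least 50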;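 note: strain carries kanamycin resistance gene driven by streptokinase promoter and grows in 40 µg/ml kanamycin; loss of luminescence reflects streptokinase promoter inhibition or plain growth inhibition; 0% = median of DMSO wells and 100% = positive control at its reference dose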
UPR CHOP act = activators of apoptotic arm of unfolded protein response (CHOP). hit rate 0.34% among 330,000. activation, % at 10 µM. CHO-CHOP luciferase reporter, UPR activation, luminescence; percent of tunicamycin response over DMSO baseline;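 active = at 10 µM dose, activation of 40% or more, normalized to positive control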;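 note: 100% = tunicamycin at 10 µg/mL and 0% = DMSO alone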
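Evaluation: % reporter activation, DMSO baseline versus tunicamycin full activation; System: CHO-CHOP luciferase reporter cell line; Input: 500 cells/well; Incubation: 6 h compound treatment, 37 °C; Measured by: Steady-Glo luciferase luminescence; Dosing: one dose, 10 µM in 0.5% DMSO; Buffer or medium: F12 medium, 10% FBS; Benchmarks: positive tunicamycin 10 µg/mL, negative DMSO alone.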
CSC inhib = cancer stem cell inhibition | cancer stem cell-like cells viability, luminescence | inhibition, % at 7.5 µM | hit rate 1.1% among 300,000; in the data active = inhibition above about 75%; tested in HMLE shEcad cells
Mdm2-MdmX conf = confirmation of human Mdm2/MdmX interaction inhibitors. shares compounds with Mdm2 MdmX PPI. Mdm2-MdmX binding, luminescent assay. inhibition, % at 8 µM. hit rate 55% among 10,000; in the data active = inhibition above about 40%
Full FLuc ctr = inhibits full-length luciferase, flagging false Mdm2/MdmX hits | inhibition, % at 8 µM | hit rate 77% among 6,200 | SaOS-2 full-length luciferase counterscreen, luminescence | AID 504607 | shares compounds with Mdm2 MdmX PPI;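 active = mean inhibition at 8 µM reaching about 37%, which flags the compound as non-specific, limit read from the data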;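 note: p53-null SaOS-2 cells with luciferase driven by a doxycycline-inducible promoter; compound on cells about two nights before reading with doxycycline added after day one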
Numbers without * were called inactive; / = no result given. In the library only some 4.8% were active in any assay of this set; here they are far more common.

SMILES	XBP1 UPR activ	Mdm2 MdmX PPI	Beta cell apopt	SKKanGAS inh	UPR CHOP act	CSC inhib	Mdm2-MdmX conf	Full FLuc ctr
COc1ccc(CNC(=O)COc2ccc(Br)c(C)c2)cc1	-3	-4	-4	-10	0	7	/	/
COc1ccc(Cc2nnc(NC(=O)C3CCN(C(=O)c4ccco4)CC3)s2)cc1	-2	9	4	8	0	7	/	/
COc1ccccc1NC(=O)Nc1cc(NC(=O)Nc2ccccc2OC)c(C)nc1C	-1	56*	51	2	-1	0	33	61*
Cc1oc2c(c1C(=O)NCc1cccnc1)C(=O)c1ccccc1C2=O	-8	99*	/	86*	-6	101*	98*	4
COC(=O)c1ccccc1NC(=O)CNc1ccc(F)c(S(=O)(=O)N2CCOCC2)c1	-3	-8	-8	/	1	-14	/	/
NC(=O)c1ccc(NC(=O)CSC(=O)c2ccccc2)cc1	1	5	-2	/	-1	-19	/	/
CCOc1ccc(C(=O)COC(=O)Cc2n[nH]c(=O)c3ccccc23)cc1	-1	57*	31	7	-1	56	75*	51*
COc1cccc(-c2ncc3ccccc3c2COC(=O)N2CCCCC2)c1	-2	13	7	/	-1	17	/	/
O=C(NCC(c1ccco1)N1CCN(c2ccc(F)cc2)CC1)C1CCCCC1 (stereo unspecified)	-2	-9	1	18	-1	2	/	/
Cc1ccc2c(c1)C(=O)C(=O)N2CCCOc1ccccc1	22	12	8	-3	2	39	/	/
COc1ccc(C(=O)NC2CCCc3c2cnn3-c2cccc(C)c2C)o1 (stereo unspecified)	-3	74*	15	0	0	15	48*	46*
COc1ccc(C(=O)NNC(=O)c2ccc3ccccc3n2)cc1	3	63*	59	/	2	49	53*	53*
Cc1ccc(-n2c(N)c(C(=O)Nc3c(C)n(C)n(-c4ccccc4)c3=O)c3nc4ccccc4nc32)cc1C	0	51*	42	16	8	4	28	/
O=S(=O)(NC1CC(NS(=O)(=O)OCC(Cl)(Cl)Cl)C2CCCCC12)OCC(Cl)(Cl)Cl (stereo unspecified)	1	77*	-5	91*	0	83*	70*	59*
CCN(Cc1ccccc1)C(=O)C1CCN(c2ncnc3c2nc2n3CCCCC2)CC1	-3	40	0	-7	5	-6	/	/
Oc1ccc(/C=N/Nc2ccnc3cc(Cl)ccc23)c(O)c1O	-1	12	-9	8	9	-4	/	/
CCN(CC)CCNC(=O)c1ccc(NC(=O)c2cccc(S(=O)(=O)N3CCc4ccccc43)c2)cc1	4	76*	/	/	0	/	44*	67*
CCOc1ccccc1N1CCN(c2nc3ccccc3nc2C(C#N)C(=O)OC)CC1 (stereo unspecified)	-6	71*	-2	1	2	5	14	/
CCOC(=O)c1ccccc1NC(=O)CSc1ccc(-c2ccccn2)nn1	-6	75*	-4	4	-1	-3	77*	36*
CC(=O)c1cccc(NC(=O)COC(=O)c2ccc(S(C)(=O)=O)c([N+](=O)[O-])c2)c1	-4	15	-39	22	3	58	/	/
CCOc1cc(CNCCc2ccc(S(N)(=O)=O)cc2)ccc1OCc1ccc(Cl)cc1	16	100*	105*	5	12	-8	68*	65*
COc1ccc(-n2c(C(C)n3nc(C)c([N+](=O)[O-])c3C)n[nH]c2=S)cc1 (stereo unspecified)	0	-14	5	4	0	3	/	/
CCOc1ccc(NC(=O)CN(C)C(=O)CC2OC(=O)c3ccccc32)cc1OCC (stereo unspecified)	-2	-5	/	-19	3	-8	/	/
